Measurements as given in PubChem BioAssay AID488858 (Broad Institute, 2010).
Records with an inconclusive call do not appear. Calls of active or inactive are those of the source.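 Rule for the calls: active = compounds raising caspase signal whose fitted AC50 is at most tenfold their top valid tested dose; inconclusive = flat fit at 30 to 70% activation, or poor fit; inactive = the rest.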

Tested on: not listed separately
Assay: caspase-3/7 activation in MEF A1-2A-BIM cells, dose response, A1 (BCL2A1) inhibitor project, cell-based, luminescence, dry powder, set 3 (AID 488858)
Conditions: MEF A1-2A-BIM cells, caspase-3/7 luminescence; at 150 µM (top of the series)
Outline: (§1)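 Material: Mouse embryonic fibroblasts co-expressing A1-2A-BIM, survival dependent on A1 | Quantity: 2500 cells per well | Buffer or medium: RPMI medium with 10% FBS | Doses: Dry-powder compounds pinned as a dose series | Incubation: 3 h compound at 37 °C, 1 h reagent at RT | Detection: Caspase-3/7 DEVD luminescence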

For `CC(=O)OC(C)(C)/C=C/C(=O)[C@](C)(O)C1[C@H](O)C[C@@]2(C)C3CC=C4C(C[C@H](O)C(=O)C4(C)C)[C@]3(C)C(=O)C[C@]12C` (some centres undefined), the caspase activation was 1.66% (inactive).
In the case of `COc1cc(/C=C(/C#N)c2nc3ccccc3[nH]2)ccc1OCC(=O)Nc1ccccc1C(C)C`, the caspase activation is reported as 0.201% (inactive).

Tested on: MEF A1-2A-BIM cells, caspase-3/7 luminescence
Assay: as above
Conditions: not given
Outline: as §1

In order of falling AC50:
1. Cc1ccc(Sc2c([N+](=O)[O-])c(=O)n(C)c3ccccc23)cc1  21 µM
2. CCc1nnc(NC(=O)c2nc(S(=O)(=O)Cc3ccccc3)ncc2Cl)s1  15.6 µM
3. CCSc1nnc(NC(=O)c2nc(S(=O)(=O)Cc3ccc(F)cc3)ncc2Cl)s1  14.4 µM
4. Cc1cccc(CS(=O)(=O)c2ncc(Cl)c(C(=O)Nc3nnc(C(C)C)s3)n2)c1  12.6 µM
5. Cc1ccc(CS(=O)(=O)c2ncc(Cl)c(C(=O)Nc3nnc(C(C)C)s3)n2)cc1  12.3 µM
6. Cc1c(CCOC(=O)c2ccc(N3CCOCC3)c([N+](=O)[O-])c2)sc[n+]1CC#N  10.7 µM
7. COc1cc(CN2CCN(c3cc(C)ccc3C)CC2)ccc1O  10.6 µM
8. CCOC(=O)CSC1=N/C(=C/c2ccc(-n3cncn3)cc2)C(=O)N1C(C)=O  9.77 µM
9. CC(=O)N[C@H]1[C@H](O[C@H]2CC[C@@]3(C)C(CC[C@]4(C)C3CC=C3[C@@H]5CC(C)(C)CC[C@]5(C(=O)OC5OCC(O)C(O)C5O)C(O)C[C@]34C)C2(C)C)O[C@H](COC2OCC(O)C(OC3OCC(O)C(O)C3O)C2O)[C@@H](O[C@@H]2O[C@@H](C)[C@H](O)[C@@H](O)[C@H]2O[C@@H]2O[C@@H](C)[C@H](O)[C@@H](O)[C@H]2O)[C@@H]1O (some centres undefined)  9.71 µM
10. CC(C)(C)n1nc(-c2ccc(Cl)cc2)c2c(N)ncnc21  6.5 µM
11. Cc1c(C=O)c(C=O)c(C)n1Cc1ccccc1  6.27 µM
12. Cc1cc(C(=O)CCl)c(C)n1CCc1ccc(Cl)cc1  6.06 µM
13. Cc1cccc(NC(=O)/C(C#N)=C/c2cn(CC(=O)NCc3ccco3)c3ccccc23)c1  5.6 µM
14. CCc1cc2c(=O)c(-c3cnn(-c4ccccc4)c3)c(C)oc2cc1OCC(=O)Nc1cccc(C)c1  5.41 µM
15. O=C(Oc1cccc(/C=N/Nc2nc(Nc3ccccc3)nc(N3CCOCC3)n2)c1)c1ccco1  4.23 µM
16. Cn1c(=NC(=O)CCl)sc2ccccc21  4 µM
17. Nc1nc(F)nc2c1ncn2[C@@H]1O[C@H](CO)[C@@H](O)[C@H]1O  2.87 µM
18. C=C1[C@@H](C)[C@H]2[C@H](Cc3ccccc3)NC(=O)[C@]23OC(=O)/C=C\[C@H](O)CCC[C@@H](C)C/C=C/[C@H]3[C@@H]1O  2.72 µM
19. C=C1[C@@H](C)[C@H]2[C@H](Cc3ccccc3)NC(=O)[C@]23[C@H](OC(C)=O)/C=C/[C@](C)(O)C(=O)[C@@H](C)C/C=C/[C@H]3[C@@H]1O  1.2 µM
20. O=C(CCl)N=c1sccn1Cc1ccccc1Cl  1.06 µM
21. C/C1=C/C(=O)O[C@@H]2C[C@@H](CC[C@H](C)/C=C\CC1)O[C@@](O)(C1CSC(=O)N1)C2 (some centres undefined)  0.37 µM
22. COc1ccc(N(C(=O)CCl)C(C(=O)NCCc2ccccc2)c2cccs2)cc1Cl (centres undefined)  0.236 µM
